Converted amounts (≈) assume the structure as drawn. One block for each compound: values may come before it. The source made the active and inactive calls. The calls are words filed in the database; no cut-off is given here.
What was measured:
[1] = target: T1, Serine/threonine-protein kinase WNK1 (Homo sapiens, UniProt Q9H4A3); experiment: Non-competitive inhibition of recombinant human N-terminal GST-tagged WNK1 (1 to 491 residues) expressed in baculovirus expression system using fluorescein-labeled OSR1 peptide as substrate measured every 3 mins from 90 to 250 mins in presence of varying concentration of ATP by Michaelis-Menten plot-based analysis
T1 sequence (Q9H4A3 whole entry, the tested form may be a part): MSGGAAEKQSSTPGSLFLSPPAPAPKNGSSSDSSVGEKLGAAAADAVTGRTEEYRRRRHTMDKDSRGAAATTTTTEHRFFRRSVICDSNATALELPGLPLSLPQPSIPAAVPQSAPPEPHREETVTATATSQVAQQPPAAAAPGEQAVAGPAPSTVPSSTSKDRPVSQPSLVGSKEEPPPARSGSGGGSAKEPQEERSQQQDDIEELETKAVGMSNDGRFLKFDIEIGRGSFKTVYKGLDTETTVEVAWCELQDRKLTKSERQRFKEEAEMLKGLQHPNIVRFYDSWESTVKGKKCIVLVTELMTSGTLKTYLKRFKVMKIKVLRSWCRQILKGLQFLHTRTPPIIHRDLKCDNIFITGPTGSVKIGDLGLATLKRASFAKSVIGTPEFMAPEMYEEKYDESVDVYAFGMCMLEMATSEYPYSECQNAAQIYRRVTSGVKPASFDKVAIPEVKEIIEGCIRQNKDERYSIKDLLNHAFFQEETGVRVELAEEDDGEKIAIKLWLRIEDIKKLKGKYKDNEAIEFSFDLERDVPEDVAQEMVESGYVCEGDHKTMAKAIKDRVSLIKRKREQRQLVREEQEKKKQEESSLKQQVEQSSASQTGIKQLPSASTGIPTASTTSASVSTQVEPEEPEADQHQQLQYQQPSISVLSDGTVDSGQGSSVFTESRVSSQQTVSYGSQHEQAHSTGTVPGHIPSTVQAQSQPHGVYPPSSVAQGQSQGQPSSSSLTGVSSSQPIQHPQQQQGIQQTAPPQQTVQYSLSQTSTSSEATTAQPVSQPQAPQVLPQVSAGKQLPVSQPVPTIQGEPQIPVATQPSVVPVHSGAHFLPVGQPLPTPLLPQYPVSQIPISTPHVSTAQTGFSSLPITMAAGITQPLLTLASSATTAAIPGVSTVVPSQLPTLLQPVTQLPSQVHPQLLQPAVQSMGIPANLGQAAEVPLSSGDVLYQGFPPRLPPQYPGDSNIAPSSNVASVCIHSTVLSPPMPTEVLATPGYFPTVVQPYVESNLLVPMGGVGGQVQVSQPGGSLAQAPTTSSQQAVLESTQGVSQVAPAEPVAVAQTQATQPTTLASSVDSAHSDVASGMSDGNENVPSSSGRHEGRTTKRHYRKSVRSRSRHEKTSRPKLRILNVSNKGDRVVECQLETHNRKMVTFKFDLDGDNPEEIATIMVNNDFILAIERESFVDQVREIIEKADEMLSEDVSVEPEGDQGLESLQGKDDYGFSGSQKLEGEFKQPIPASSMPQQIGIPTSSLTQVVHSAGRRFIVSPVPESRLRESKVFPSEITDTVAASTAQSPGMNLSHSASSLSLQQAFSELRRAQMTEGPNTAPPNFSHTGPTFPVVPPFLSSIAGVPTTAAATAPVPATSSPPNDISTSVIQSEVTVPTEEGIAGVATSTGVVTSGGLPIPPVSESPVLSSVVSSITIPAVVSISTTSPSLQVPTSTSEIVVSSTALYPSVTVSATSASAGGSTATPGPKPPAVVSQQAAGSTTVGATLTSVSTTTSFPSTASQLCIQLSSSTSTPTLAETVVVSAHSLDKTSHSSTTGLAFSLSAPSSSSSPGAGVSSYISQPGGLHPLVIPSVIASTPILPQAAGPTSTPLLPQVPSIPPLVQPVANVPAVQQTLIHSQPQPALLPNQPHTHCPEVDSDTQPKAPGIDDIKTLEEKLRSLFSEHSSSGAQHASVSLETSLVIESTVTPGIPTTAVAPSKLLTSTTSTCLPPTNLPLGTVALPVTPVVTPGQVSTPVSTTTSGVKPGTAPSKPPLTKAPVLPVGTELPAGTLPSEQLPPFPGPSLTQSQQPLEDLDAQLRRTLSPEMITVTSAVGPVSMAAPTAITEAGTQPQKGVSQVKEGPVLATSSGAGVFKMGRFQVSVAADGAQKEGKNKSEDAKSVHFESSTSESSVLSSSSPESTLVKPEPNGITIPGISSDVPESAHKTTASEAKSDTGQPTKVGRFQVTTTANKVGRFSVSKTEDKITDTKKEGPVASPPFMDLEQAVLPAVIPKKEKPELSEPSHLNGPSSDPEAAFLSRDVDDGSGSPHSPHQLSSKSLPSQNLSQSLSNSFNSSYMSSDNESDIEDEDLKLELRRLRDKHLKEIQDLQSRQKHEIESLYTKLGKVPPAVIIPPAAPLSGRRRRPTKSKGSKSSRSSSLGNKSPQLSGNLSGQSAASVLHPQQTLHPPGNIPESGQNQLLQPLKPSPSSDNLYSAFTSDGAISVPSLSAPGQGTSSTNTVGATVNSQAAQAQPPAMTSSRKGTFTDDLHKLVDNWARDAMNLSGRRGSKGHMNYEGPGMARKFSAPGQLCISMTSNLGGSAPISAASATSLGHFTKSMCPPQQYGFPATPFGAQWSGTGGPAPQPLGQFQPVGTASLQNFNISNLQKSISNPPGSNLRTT

[2] = target: T1, Serine/threonine-protein kinase WNK1; experiment: Allosteric inhibition of recombinant human N-terminal GST-tagged WNK1 catalytic domain (1 to 491 residues) expressed in baculovirus expression system using fluorescein-labeled OSR1 peptide as substrate after 3 hrs by mobility shift assay
[3] = Clearance in Sprague-Dawley rat at 0.5 mg/kg, iv measured up to 7 hrs post dose by HPLC analysis; type: ADME, organism-based; conditions: in vivo
[4] = AUC in Sprague-Dawley rat at 1.5 mg/kg, po measured up to 7 hrs post dose by HPLC analysis; type: ADME, organism-based; parameters: time < 7 hr, dose 1.5 mg/kg, route oral; conditions: in vivo
[5] = Cmax in Sprague-Dawley rat at 1.5 mg/kg, po measured up to 7 hrs post dose by HPLC analysis; type: ADME, organism-based; parameters: dose 1.5 mg/kg, route oral; conditions: in vivo
[6] = Oral bioavailability in Sprague-Dawley rat at 1.5 mg/kg measured up to 7 hrs post dose by HPLC analysis; type: ADME, organism-based; conditions: in vivo
Rattus norvegicus [7] = experiment: Anti-hypertensive activity in […] rat assessed as induction of diuresis at 10 mg/kg, po administered as single dose on day 2,3 and 4 measured for 7 hrs post dose; type: functional, organism-based
Procedure, shortened: (§1)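 Spontaneously hypertensive rats got single ascending oral doses on successive days (vehicle, then 10, 30, then 100 mg kg−1). Urine was collected in metabolic cages over 7 h for volume and sodium and potassium excretion. n = 4 per group, mean ± SEM, one-way ANOVA with Bonferroni post-test versus vehicle.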

Rattus norvegicus [8] = experiment: Anti-hypertensive activity in […] rat assessed as induction of natriuresis at 10 mg/kg, po administered as single dose on day 2,3 and 4 measured for 7 hrs post dose; type: functional, organism-based; procedure, shortened: as §1
[9] = target: T1, Serine/threonine-protein kinase WNK1; experiment: Allosteric inhibition of WNK1 (unknown origin) expressed in HEK293 cells co-expressing flag-OSR1 assessed as reduction in sorbitol-stimulated OSR1 phosphorylation preincubated with compound for 2.5 hrs followed co-administration with sorbitol measured after 1 hr by AlphaLISA assay; type: cell-based
[10] = Equilibrium solubility of compound at pH 6.8; type: physicochemical; conditions: buffer
[11] = Half life in rat liver microsomes; type: ADME, microsome
Mus musculus [12] = experiment: Anti-hypertensive activity in human WNK1 transgenic FVB mouse assessed as reduction in systolic blood pressure at 30 mg/kg, po via gavage measured every 10 minutes for 15 seconds; type: functional, organism-based
Procedure, shortened: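 Conscious FVB mice transgenic for human WNK1, fitted with implanted radiotelemetry devices, received single oral doses. Systolic blood pressure was expressed as peak and time-weighted average change against the 24 h pre-dose baseline. Heart rate was also monitored. n = 4 per group, mean ± SEM, two-way ANOVA with Bonferroni post-test versus vehicle. Plasma exposure was measured in a separate cohort (n = 3).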

[13] = Ratio of Cp in human WNK1 expressing transgenic FVB mouse at 30 mg/kg, po to IC50 for WNK1 (unknown origin) expressed in HEK293 cells
Procedure, shortened: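 Separate PK cohort of FVB mice overexpressing human WNK1, given a single oral dose of 30 mg kg−1 (n = 3); venous blood sampled over time for plasma concentration. Plasma level compared against the cellular IC50 from AlphaLISA readout of WNK-mediated phosphorylation of exogenous OSR1 in HEK293 cells.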

[14] = Plasma concentration in human WNK1 transgenic FVB mouse at 30 mg/kg, po via gavage up to 7 hrs; type: ADME, organism-based
Procedure, shortened: (§2)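 A separate cohort of human WNK1-overexpressing FVB mice was dosed 30 mg kg−1 p.o. Venous blood samples were taken over time to 7 h for plasma drug concentration. n = 3.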

[15] = Plasma concentration in human WNK1 transgenic FVB mouse at 30 mg/kg, po via gavage at 7 hrs post dose; type: ADME, organism-based; procedure, shortened: as §2
[16] = target: T1, Serine/threonine-protein kinase WNK1; experiment: Allosteric inhibition of recombinant human N-terminal GST-tagged WNK1 catalytic domain (1 to 491 residues) expressed in baculovirus expression system using fluorescein-labeled OSR1 peptide as substrate after 3 hrs by HTRF assay
[17] = target: Tyrosine-protein kinase BTK (Homo sapiens) (UniProt Q06187); experiment: Inhibition of human full length BTK expressed in mammalian expression system at 10 uM by kinomescan assay
Sequence of Tyrosine-protein kinase BTK (Homo sapiens) (Q06187 whole entry): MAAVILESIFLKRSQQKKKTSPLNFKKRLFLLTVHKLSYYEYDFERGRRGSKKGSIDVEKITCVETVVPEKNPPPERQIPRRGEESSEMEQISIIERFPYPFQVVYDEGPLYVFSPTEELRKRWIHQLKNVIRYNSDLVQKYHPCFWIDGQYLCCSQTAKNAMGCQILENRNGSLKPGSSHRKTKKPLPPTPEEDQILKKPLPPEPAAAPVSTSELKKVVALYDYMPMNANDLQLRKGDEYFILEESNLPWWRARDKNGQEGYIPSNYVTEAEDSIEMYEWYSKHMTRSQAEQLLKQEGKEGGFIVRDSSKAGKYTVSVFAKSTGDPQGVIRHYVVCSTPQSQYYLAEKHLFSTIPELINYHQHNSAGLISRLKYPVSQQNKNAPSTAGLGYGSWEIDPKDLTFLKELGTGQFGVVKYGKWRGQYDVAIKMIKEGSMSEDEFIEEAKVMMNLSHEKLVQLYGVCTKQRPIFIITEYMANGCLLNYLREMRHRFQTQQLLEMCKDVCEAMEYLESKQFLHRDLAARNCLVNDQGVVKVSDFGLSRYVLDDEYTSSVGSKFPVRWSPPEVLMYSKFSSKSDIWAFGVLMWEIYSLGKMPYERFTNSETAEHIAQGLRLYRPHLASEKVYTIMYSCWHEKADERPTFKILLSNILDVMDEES
Procedure, shortened: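 Binding panel of 440 human kinases (KINOMEscan) at a 10 μM screening concentration. Percent inhibition per kinase, with >35% inhibition flagged as significant.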

[18] = target: Tyrosine-protein kinase Fer (Homo sapiens) (UniProt P16591); experiment: Inhibition of human FER (542 to 822 residues) expressed in bacterial expression system at 10 uM by kinomescan assay
Sequence of Tyrosine-protein kinase Fer (Homo sapiens) (P16591 whole entry, looked up, the tested form may be a part): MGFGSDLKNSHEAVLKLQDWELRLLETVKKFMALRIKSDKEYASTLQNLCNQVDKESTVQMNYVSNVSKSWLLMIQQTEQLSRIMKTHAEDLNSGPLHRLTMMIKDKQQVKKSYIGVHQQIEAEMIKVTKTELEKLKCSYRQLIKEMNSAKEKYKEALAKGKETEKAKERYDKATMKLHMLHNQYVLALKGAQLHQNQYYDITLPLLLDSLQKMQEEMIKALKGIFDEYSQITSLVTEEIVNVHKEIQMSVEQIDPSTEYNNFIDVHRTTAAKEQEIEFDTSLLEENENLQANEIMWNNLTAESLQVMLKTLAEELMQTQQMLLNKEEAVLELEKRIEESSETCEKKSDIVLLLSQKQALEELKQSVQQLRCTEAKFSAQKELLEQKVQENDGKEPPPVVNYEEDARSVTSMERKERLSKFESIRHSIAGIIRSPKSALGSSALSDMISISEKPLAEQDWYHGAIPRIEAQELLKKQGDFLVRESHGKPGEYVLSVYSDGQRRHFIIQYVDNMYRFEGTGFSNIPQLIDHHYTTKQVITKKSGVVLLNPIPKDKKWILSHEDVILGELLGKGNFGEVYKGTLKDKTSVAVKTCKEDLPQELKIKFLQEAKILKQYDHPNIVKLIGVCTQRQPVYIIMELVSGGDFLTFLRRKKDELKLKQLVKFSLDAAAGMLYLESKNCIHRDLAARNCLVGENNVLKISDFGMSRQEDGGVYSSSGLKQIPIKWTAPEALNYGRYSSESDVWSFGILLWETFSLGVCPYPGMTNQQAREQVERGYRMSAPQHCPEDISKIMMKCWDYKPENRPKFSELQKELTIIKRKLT
Procedure, shortened: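 KINOMEscan panel of 440 human kinases, with test compound screened at a single concentration of 10 μM. Read-out is percent inhibition. Hits above 35% inhibition are flagged.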

Mus musculus [19] = experiment: Anti-hypertensive activity in po dosed human WNK1 transgenic FVB mouse assessed as reduction in blood pressure administered via gavage measured every 10 minutes for 15 seconds after 6 to 12 hrs; type: functional, organism-based; conditions: tested as the 2H-labelled form
Procedure, shortened: (§3)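 Conscious FVB mice overexpressing human WNK1, with implanted radiotelemetry devices, received single oral doses of 10, 30 or 100 mg kg−1. Systolic blood pressure was read as peak and time-weighted average against the 24 h before treatment. n = 4 per group, mean ± SEM, two-way ANOVA with Bonferroni post-test versus vehicle.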

Mus musculus [20] = experiment: Anti-hypertensive activity in human WNK1 transgenic FVB mouse assessed plasma concentration required for SBP reducing activity at 30 mg/kg, po via gavage measured after 7 hrs; type: functional, organism-based; conditions: tested as the 2H-labelled form; procedure, shortened: as §2
Rattus norvegicus [21] = experiment: Anti-hypertensive activity in SHR rat assessed as induction of diuresis administered orally as single dose on day 2,3 and 4 measured for 7 hrs post dose; type: functional; conditions: tested as the 2H-labelled form; procedure, shortened: as §1
Rattus norvegicus [22] = experiment: Anti-hypertensive activity in […] rat assessed as induction of natriuresis administered orally as single dose on day 2,3 and 4 measured for 7 hrs post dose; type: functional; conditions: tested as the 2H-labelled form; procedure, shortened: as §1
Rattus norvegicus [23] = experiment: Anti-hypertensive activity in […] rat assessed as induction of kaliuresis administered orally as single dose on day 2,3 and 4 measured for 7 hrs post dose; type: functional; conditions: tested as the 2H-labelled form; procedure, shortened: as §1
Rattus norvegicus [24] = experiment: Anti-hypertensive activity in […] rat assessed as reduction in blood pressure at 100 mg/kg, po measured for 7 hrs post dose; type: functional, organism-based; conditions: tested as the 2H-labelled form
Rattus norvegicus [25] = experiment: Anti-hypertensive activity in […] rat assessed as reduction in stroke volume at 100 mg/kg, po measured for 7 hrs post dose; type: functional, organism-based; conditions: tested as the 2H-labelled form
Rattus norvegicus [26] = experiment: Anti-hypertensive activity in […] rat assessed as reduction in total peripheral resistance at 100 mg/kg, po measured for 7 hrs post dose; type: functional, organism-based; conditions: tested as the 2H-labelled form
Rattus norvegicus [27] = experiment: Increase in heart rate in […] rat at 100 mg/kg, po measured for 7 hrs post dose; type: functional, organism-based; conditions: tested as the 2H-labelled form
Mus musculus [28] = experiment: Anti-hypertensive activity in po dosed human WNK1 transgenic FVB mouse assessed as reduction in blood pressure administered via gavage measured every 10 minutes for 15 seconds after 2 hrs; type: functional, organism-based; conditions: tested as the 2H-labelled form; procedure, shortened: as §3

Compound: CNc1nc(-c2ccc3c(c2)CCN3C(=O)c2ccccc2OCc2ccc(Cl)cc2)cs1
clearance [3]: 108 mL/min/kg | AUC at 7 h [4]: 0.014 µM·h | Cmax [5]: 2 nM | bioavailability [6]: 1.4% | IC50 [2]: 420 nM

Compound: N=C(N)NC(=O)c1nc(Cl)c(N)nc1N
Activity (Rattus norvegicus [7]): Active | Activity (Rattus norvegicus [8]): Active

Compound: COc1cccc(-c2cc(C(=O)N(C)[C@@H]3CCN(Cc4ccc(Cl)cc4)C3)c3ccccc3n2)c1
IC50 [2]: 750 nM

Compound: [2H]C([2H])([2H])Nc1nc(-c2cc(C(=O)N3CCN(Cc4ccc(Cl)cc4)CC3)c(Cl)cn2)cs1
IC50 [9]: 589 nM | solubility thermodynamic [10]: 19 µM (≈ 8.84 µg/mL) | half-life [11]: 15 min | clearance [3]: 24 mL/min/kg | AUC at 7 h [4]: 0.811 µM·h | Cmax [5]: 308 nM | bioavailability [6]: 45% | Ratio [13]: 3 | concentration at 7 h [14]: 1000 nM | concentration at 7 h [15]: 1000 nM | IC50 [2]: 6 nM

Compound: CNc1nc(-c2cc(C(=O)N3CCN(Cc4ccc(Cl)cc4)CC3)ccn2)cs1
IC50 [2]: 106 nM

Compound: COc1cccc(-c2cc(C(=O)N3CCN(Cc4ccc(Cl)cc4)CC3)ccn2)c1
IC50 [2]: 971 nM

Compound: CNc1nc(-c2cc(C(=O)N3CCN(Cc4ccc(Cl)cc4)CC3)c(Cl)cn2)cs1
IC50 [9]: 352 nM | solubility thermodynamic [10]: 55 µM (≈ 25.4 µg/mL) | half-life [11]: 13 min | clearance [3]: 36 mL/min/kg | AUC at 7 h [4]: 0.279 µM·h | Cmax [5]: 113 nM | bioavailability [6]: 21% | inhibition [17]: Active | inhibition [18]: Active | Activity (Mus musculus [19]): Dose-dependent effect | Cp (Mus musculus [20]): > 2 µM | Activity (Rattus norvegicus [21]): Dose-dependent effect | Activity (Rattus norvegicus [22]): Dose-dependent effect | Activity (Rattus norvegicus [23]): Dose-dependent effect | Activity (Rattus norvegicus [24]): Active | Activity (Rattus norvegicus [25]): Active | Activity (Rattus norvegicus [26]): Active | Activity (Rattus norvegicus [27]): Active | Activity (Mus musculus [28]): Dose-dependent effect | IC50 [2]: 4 nM

Second part, led by results:

Ki [1]: 32.4 nM | IC50 [2]: 162 nM
Compound: COc1cccc(-c2cccc(-n3cc(CNCC4CCCCC4)c4ccccc43)c2)c1

IC50 [2]: 623 nM
Compound: COc1cccc(-c2cc(C(=O)N3CCN(Cc4ccccc4)CC3)c3ccccc3n2)c1

IC50 [9]: 1390 nM | solubility thermodynamic [10]: 550 µM (≈ 220 µg/mL) | half-life [11]: 15 min | IC50 [2]: 95 nM
Compound: COc1cccc(-c2cc(-n3cc(CNCC(C)C)c4ccccc43)c(C)cn2)c1
Activity (Mus musculus [12]): Active

IC50 [16]: 39 nM
Compound: COc1cccc(-c2cc(-n3cc(CNCC4CCCCC4)c4cc(F)ccc43)ccn2)c1

IC50 [2]: 60 nM
Compound: COc1cccc(-c2cc(-n3cc(CNCC4CCCCC4)c4ccccc43)ccn2)c1

IC50 [2]: 2140 nM
Compound: c1ccc(-c2cccc(-n3cc(CNCC4CCCCC4)c4ccccc43)c2)cc1

Source: ChEMBL document CHEMBL4038341, “Optimization of Allosteric With-No-Lysine (WNK) Kinase Inhibitors and Efficacy in Rodent Hypertension Models” (J Med Chem, 2017)
